This is a sample that favours compounds with a hit; in the whole collection about 0.95% have one here.
ARFGAP1 inh: rat ARFGAP1 inhibition | Q62848 | 0.26% of 360,000 active | inhibition, % at 16.5 µM | Arfgap1-stimulated ARF1 GTP hydrolysis, GDP FP detection;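 active means inhibition above a per-plate limit, mean inhibition of low control wells plus 3 SD, cut at about 25% in these data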
Target sequence (Q62848 1-136 limits assumed): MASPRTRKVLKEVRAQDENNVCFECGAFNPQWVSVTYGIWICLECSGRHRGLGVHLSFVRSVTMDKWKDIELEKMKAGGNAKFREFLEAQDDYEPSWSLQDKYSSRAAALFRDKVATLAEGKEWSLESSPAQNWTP
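Assay system: Rat Arfgap1 GAP domain (His6, aa 1-136), purified enzyme | Buffer or medium: HEPES 25 mM pH 7.5, NaCl 150 mM, MgCl2, DTT | Schedule: GTP hydrolysis reaction 2 h at 25 °C | Signal: FP of antibody-bound GDP Alexa 633 tracer, ex 620/em 688 nm | Measure: Percent inhibition of Arfgap1-stimulated GTP hydrolysis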
CSN inh: blocks human CSN-mediated cullin deneddylation. Purified CSN, SCF-Nedd8-OG deneddylation, fluorescence polarization. 0.38% of 360,000 active. Q92905. inhibition, % at 12.5 µM;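 active means pattern-corrected inhibition above about 35%, with an unprinted fluorescence ratio check between 0.5 and 1.5, limit read from the data, passing the limit was not always enough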
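Assay system: purified human Csn5 enzyme expressed in HEK293T cells; measure: % inhibition; also added: SCFSkp2-Nedd8OG substrate at 10 nM final; technique: fluorescence polarization; times: reaction 90 min, room temperature; medium: Tris buffer pH 7.5, NaCl, DTT, Tween-20, trehalose, ovalbumin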
HNF4A DNA FP: change in binding of human HNF4 alpha to DNA | P41235 | HNF4a-FITC DNA binding, fluorescence polarization, 1 h | activity change, % at 10 µM | 0.3% of 360,000 active | AID 1224865; in the data active means activity change above about 30%, passing the limit was not always enough
ASAP1 GAP inh: inhibitors of human ASAP1 ArfGAP activity; Q9ULH1; ASAP1-stimulated ARF1 GTP hydrolysis, GDP FP detection; inhibition, % at 16.5 µM; 0.19% of 360,000 active; in the data active means inhibition above about 25%
ASAP1 GAP conf: ASAP1 inhibition confirmed. ASAP1-stimulated Arf1 GTPase, GDP fluorescence polarization. inhibition, % at 16.5 µM. 37% of 620 active. shares compounds with ASAP1 GAP inh;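 active means mean inhibition over triplicates exceeds the hit threshold derived for the earlier primary screening run, cut at about 25% in these data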
Hits are given with their value; n = inactive; x = no result shown.

SMILES	ARFGAP1 inh	CSN inh	HNF4A DNA FP	ASAP1 GAP inh	ASAP1 GAP conf
COc1ccc(Br)cc1C(=O)NC(=S)Nc1ccc(CN2CCOCC2)cc1	n	n	n	27	n
COc1ccc(S(=O)(=O)NNC(=S)NCCc2ccccc2)c(OC)c1	n	n	n	26	n
Cc1cccc(COc2ncnc3nc[nH]c23)c1	n	n	n	n	x
O=C(Cn1nc(-c2ccc3c(c2)OCCO3)ccc1=O)Nc1ccc(-n2cnnn2)cc1	n	n	n	36	36
COc1cc(OC)cc(C(=O)N[C@H](C(=O)OCC(=O)c2c[nH]c3ccccc23)C(C)C)c1	n	n	n	28	n
Cc1ccccc1N1CCN(C(=O)CN2C(=O)c3ccccc3C2=O)CC1	n	n	n	26	n
C[C@@H]1CC2=C(C(=O)OC(C)(C)O2)[C@H](c2ccc(Cl)cc2)O1	n	n	n	26	n
COc1ccccc1NC(=O)Cn1nnc(-c2ccccc2NC(=O)c2ccco2)n1	n	n	n	28	n
COc1cc(/C=C/c2nc(-c3ccccc3O)n[nH]2)cc(OC)c1OC	n	n	n	25	31
O=C(O)c1ccc(Cn2cnc3c(=O)[nH]cnc32)cc1	n	n	n	n	x
COc1ccc(NC(=O)C(=S)N2CCCC2)cc1	n	n	n	n	x
CCCCC(=O)Nc1cccc(C(=O)N/N=C/c2ccc(OC)cc2OC)c1	n	n	n	26	n
C[C@@H](C(=O)O)[C@H]1C[C@]1(C)[C@H](NC(=O)OCc1ccccc1)c1ccccc1	n	n	n	26	n
Cc1ccc(C(=O)NC(=S)N2CC(C)OC(C)C2)cc1[N+](=O)[O-] (stereo not drawn)	x	n	n	x	x
CC(C)(C)OC(=O)N1Cc2ccccc2C[C@H]1C(=O)NCC(=O)NCC1CCCO1 (stereo partly drawn)	n	n	n	n	x
CCOC(=O)c1c(C)[nH]c(C(=O)N2CCN(C(=O)OCC)CC2)c1C	n	n	n	n	x
Cn1c(SCC(=O)NC2CCS(=O)(=O)C2)nc2ccccc21 (stereo not drawn)	n	n	n	n	x
O=C(O)CC1(CC(=O)Nc2cc(F)ccc2Cl)CCCCC1	n	n	n	25	n
O=C(O)C1Nc2c(O)cccc2C2C=CCC12 (stereo not drawn)	n	n	n	26	n
CCC(=O)N1CCC1(C)C(=O)Nc1ccc2nc(C)ccc2c1 (stereo not drawn)	n	n	n	n	x
COC(=O)C(C)NC(=O)C12CC3CC(C1)CC(c1ccc(C)cc1)(C3)C2 (stereo not drawn)	n	n	n	n	x
N#Cc1c(N2CCCC2)nc(N)c2c(N)nc(N3CCCC3)cc12	n	55	n	27	n
CC(=O)c1cccc(NC(=O)C2C(c3ccccc3)C2(Cl)Cl)c1 (stereo not drawn)	n	n	n	n	x
CCC1(C(N)=O)CC2C=CC1C2 (stereo not drawn)	n	n	n	n	x
COC(=O)N1C[C@H](Oc2ncccn2)[C@H]2C[C@@H]1c1ccccc1O2	n	x	x	n	x
SMILES	ARFGAP1 inh	CSN inh	HNF4A DNA FP	ASAP1 GAP inh	ASAP1 GAP conf
CCOC(=O)Cc1sc(N)nc1C	n	n	n	n	x
O=C(CSc1ccc([N+](=O)[O-])cn1)Nc1ccc2c(c1)OCO2	n	n	n	n	x
CN(CC(=O)Nc1ccc(Cl)c(Cl)c1)CC(=O)N1CCCCCC1	n	n	n	n	x
Cc1ccc(NC(=O)CN2C(=O)NC3(CCCCC3)C2=O)cc1S(=O)(=O)N1CCOCC1	n	n	n	n	x
Cc1ccc(-n2ncc(-c3nn[nH]n3)c2N)cc1	n	n	n	n	x
O=[N+]([O-])c1ccc(OCCOc2ccccc2/C=N/n2cnnc2)cc1	n	n	n	37	46
O=C(CNC(=O)c1ccc(F)cc1)Nc1ccccc1C(F)(F)F	n	n	n	25	n
CN(C)S(=O)(=O)N1CCc2ccc(NC(=O)c3ccc(C(F)(F)F)cc3)cc2C1	n	n	n	n	x
CCCOc1cc2c(C#N)c(N3CCCC3)nc(N)c2c(N)n1	n	n	n	36	n
N#Cc1cn(CC(=O)NCCc2c[nH]c3ccccc23)c2ccccc12	n	n	n	27	n
N#CCOc1ccccc1CNC[C@H]1O[C@@H](n2cnc(C(N)=O)n2)[C@H](O)[C@@H]1O	n	n	n	n	x
CC1CC(C)CN(C(=O)c2cccc(N3C(=O)c4ccccc4C3=O)c2)C1 (stereo not drawn)	n	n	n	25	n
Cc1ccc(NC(=O)COC(=O)c2ccc(S(=O)(=O)NCc3ccco3)cc2)cc1	n	n	n	n	x
C=CCN=C1NC(c2ccc(F)cc2)C(C(=O)OC)=C(C)N1Cc1ccccc1C(F)(F)F (stereo not drawn)	n	x	x	25	n
